The record followed here is ChEMBL document CHEMBL1811824, “Synthesis and evaluation of mansonone F derivatives as topoisomerase inhibitors” (Eur J Med Chem, 2011).

Molecules are shown by their SMILES. The source made the active and inactive calls. The calls are words filed in the database; no cut-off is given here.

Assay [1] can be described thus: Antitumor against human CNE2 cells assessed as cell survival after 48 hrs by MTT assay. Format: functional, cell-based. To be noted: CNE-2, 48 h. The method, boiled down:
(§1)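 1 × 10^4 cells per well plated and left overnight, then exposed to compound at 0–100 μM for 48 h. Per well, 20 μl of 5 mg/ml MTT added, then incubated 4 h at 37 °C. Untransformed MTT removed, formazan dissolved in DMSO, absorbance read at 570 nm, and IC50 derived. Modified Mosmann method.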
Background: Tetrazolium assays rely on reduction of a dye to a coloured formazan, in cell work by metabolically active cells.

The nature of assay [2]: Antitumor against human GLC82 cells assessed as cell survival after 48 hrs by MTT assay. The format is functional, cell-based. The conditions noted are these: GLC82, 48 h. The method, boiled down:
as §1

Assay [3] concerns the target T1, DNA topoisomerase 1 (Homo sapiens) (UniProt P11387).
T1 sequence (whole entry): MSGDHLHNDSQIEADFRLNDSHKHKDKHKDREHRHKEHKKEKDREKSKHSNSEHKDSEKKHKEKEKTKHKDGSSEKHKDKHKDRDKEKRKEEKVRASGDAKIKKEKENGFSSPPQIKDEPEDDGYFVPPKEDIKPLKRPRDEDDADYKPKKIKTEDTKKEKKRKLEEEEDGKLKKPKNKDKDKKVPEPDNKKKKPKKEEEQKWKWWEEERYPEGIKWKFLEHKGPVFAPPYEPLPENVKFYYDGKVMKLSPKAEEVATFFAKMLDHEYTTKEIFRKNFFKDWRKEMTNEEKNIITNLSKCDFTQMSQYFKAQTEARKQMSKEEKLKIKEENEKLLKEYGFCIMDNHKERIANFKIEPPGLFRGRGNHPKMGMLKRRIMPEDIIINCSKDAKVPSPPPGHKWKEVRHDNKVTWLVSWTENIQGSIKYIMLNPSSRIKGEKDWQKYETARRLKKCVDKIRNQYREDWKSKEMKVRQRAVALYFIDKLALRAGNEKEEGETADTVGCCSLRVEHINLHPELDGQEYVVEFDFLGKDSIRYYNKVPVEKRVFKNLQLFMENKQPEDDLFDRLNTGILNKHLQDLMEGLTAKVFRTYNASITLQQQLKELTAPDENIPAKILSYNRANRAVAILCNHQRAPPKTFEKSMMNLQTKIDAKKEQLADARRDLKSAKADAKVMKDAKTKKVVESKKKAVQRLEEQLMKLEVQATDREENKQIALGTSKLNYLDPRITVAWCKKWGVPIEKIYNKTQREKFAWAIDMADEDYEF
Put plainly: Inhibition of human topoisomerase 1-mediated relaxation of supercoiled pBR322 DNA at 250 uM after 30 mins by agarose gel electrophoresis.

For assay [4], the target named is T2, DNA topoisomerase 2-alpha (Homo sapiens, UniProt P11388). Put plainly: Inhibition of human topoisomerase 2 alpha-mediated relaxation of supercoiled pBR322 DNA after 30 mins by agarose gel electrophoresis. The method, boiled down:
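Compound added at constant solvent volume. Started with 1 U human topo IIα, 30 min at 37 °C. Stopped with sarkosyl/bromophenol blue/glycerol buffer. Read on 1% agarose TAE gel, ethidium-stained, imaged under UV.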

Assay [5] concerns the target T2, DNA topoisomerase 2-alpha. The assay can be described thus: Ratio IC50 of etoposide to IC50 of compound for human topoisomerase 2 alpha. The method, boiled down: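 Human topo IIα relaxation of 0.2 μg pBR322 in Tris pH 8.0 buffer with 5 mM ATP, using 1 U enzyme for 30 min at 37 °C, read on agarose gel.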
The target in assay [6] is Telomerase reverse transcriptase (Homo sapiens) (UniProt O14746). Put plainly: Inhibition of telomerase in human K562 cells at 20 uM using telo TAGGG telomerase PCR ELISA. The format is cell-based. The method, boiled down:
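TRAP-based kit with non-radioactive ELISA read-out, run on K562 human leukemia cells per the manufacturer's instructions.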
Background: ELISA stands for enzyme-linked immunosorbent assay.

Assay [7] deals with Ehrlich. The assay can be described thus: Inhibition of DNA primase in mouse EAC cells assessed as incorporation of [3H]dATP to […] template at 100 uM after 1 hr by scintillation counting. The format is cell-based. The method, boiled down:
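DNA primase isolated from Ehrlich ascites carcinoma cells grown in culture.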

T2 sequence (P11388 whole entry): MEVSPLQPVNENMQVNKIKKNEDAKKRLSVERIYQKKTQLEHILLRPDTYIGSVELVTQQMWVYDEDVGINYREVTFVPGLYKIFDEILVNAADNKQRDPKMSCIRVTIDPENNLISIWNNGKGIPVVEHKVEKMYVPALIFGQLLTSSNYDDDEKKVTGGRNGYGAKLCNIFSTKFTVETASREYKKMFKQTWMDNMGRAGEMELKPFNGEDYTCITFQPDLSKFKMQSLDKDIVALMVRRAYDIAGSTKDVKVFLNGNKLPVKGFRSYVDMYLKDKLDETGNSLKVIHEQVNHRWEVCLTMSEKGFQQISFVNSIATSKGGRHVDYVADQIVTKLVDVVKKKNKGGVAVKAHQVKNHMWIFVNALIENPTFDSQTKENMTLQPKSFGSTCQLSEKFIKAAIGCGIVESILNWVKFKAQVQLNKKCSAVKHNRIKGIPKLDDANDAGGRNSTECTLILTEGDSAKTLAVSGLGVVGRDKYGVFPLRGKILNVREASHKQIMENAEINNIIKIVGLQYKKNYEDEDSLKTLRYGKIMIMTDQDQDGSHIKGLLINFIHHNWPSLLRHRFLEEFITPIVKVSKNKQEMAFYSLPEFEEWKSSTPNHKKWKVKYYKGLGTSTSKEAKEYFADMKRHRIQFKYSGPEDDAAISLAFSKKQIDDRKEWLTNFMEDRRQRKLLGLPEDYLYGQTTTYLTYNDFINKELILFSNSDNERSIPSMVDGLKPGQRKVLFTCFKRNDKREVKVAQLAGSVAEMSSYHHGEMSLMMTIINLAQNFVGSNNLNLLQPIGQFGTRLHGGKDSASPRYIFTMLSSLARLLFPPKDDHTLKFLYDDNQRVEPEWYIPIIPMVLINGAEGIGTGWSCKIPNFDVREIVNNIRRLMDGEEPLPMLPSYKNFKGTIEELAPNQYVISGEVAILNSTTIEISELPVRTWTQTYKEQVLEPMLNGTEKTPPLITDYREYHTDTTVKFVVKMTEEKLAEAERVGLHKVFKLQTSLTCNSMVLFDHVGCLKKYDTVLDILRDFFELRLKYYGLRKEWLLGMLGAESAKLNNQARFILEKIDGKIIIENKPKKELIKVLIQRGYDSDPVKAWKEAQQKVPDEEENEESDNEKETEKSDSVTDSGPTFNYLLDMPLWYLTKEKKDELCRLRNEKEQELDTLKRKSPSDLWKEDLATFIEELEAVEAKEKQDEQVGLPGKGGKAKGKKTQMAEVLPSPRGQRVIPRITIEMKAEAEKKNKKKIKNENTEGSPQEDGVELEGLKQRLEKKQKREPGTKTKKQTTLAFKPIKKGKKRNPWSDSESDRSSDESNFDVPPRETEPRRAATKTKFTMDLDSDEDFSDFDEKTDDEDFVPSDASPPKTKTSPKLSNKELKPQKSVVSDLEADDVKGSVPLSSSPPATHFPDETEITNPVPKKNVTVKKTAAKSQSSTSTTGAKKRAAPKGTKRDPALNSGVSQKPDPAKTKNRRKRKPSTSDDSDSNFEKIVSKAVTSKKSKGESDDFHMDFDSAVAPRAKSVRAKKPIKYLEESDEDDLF
Sequence of Telomerase reverse transcriptase (Homo sapiens) (O14746 whole entry): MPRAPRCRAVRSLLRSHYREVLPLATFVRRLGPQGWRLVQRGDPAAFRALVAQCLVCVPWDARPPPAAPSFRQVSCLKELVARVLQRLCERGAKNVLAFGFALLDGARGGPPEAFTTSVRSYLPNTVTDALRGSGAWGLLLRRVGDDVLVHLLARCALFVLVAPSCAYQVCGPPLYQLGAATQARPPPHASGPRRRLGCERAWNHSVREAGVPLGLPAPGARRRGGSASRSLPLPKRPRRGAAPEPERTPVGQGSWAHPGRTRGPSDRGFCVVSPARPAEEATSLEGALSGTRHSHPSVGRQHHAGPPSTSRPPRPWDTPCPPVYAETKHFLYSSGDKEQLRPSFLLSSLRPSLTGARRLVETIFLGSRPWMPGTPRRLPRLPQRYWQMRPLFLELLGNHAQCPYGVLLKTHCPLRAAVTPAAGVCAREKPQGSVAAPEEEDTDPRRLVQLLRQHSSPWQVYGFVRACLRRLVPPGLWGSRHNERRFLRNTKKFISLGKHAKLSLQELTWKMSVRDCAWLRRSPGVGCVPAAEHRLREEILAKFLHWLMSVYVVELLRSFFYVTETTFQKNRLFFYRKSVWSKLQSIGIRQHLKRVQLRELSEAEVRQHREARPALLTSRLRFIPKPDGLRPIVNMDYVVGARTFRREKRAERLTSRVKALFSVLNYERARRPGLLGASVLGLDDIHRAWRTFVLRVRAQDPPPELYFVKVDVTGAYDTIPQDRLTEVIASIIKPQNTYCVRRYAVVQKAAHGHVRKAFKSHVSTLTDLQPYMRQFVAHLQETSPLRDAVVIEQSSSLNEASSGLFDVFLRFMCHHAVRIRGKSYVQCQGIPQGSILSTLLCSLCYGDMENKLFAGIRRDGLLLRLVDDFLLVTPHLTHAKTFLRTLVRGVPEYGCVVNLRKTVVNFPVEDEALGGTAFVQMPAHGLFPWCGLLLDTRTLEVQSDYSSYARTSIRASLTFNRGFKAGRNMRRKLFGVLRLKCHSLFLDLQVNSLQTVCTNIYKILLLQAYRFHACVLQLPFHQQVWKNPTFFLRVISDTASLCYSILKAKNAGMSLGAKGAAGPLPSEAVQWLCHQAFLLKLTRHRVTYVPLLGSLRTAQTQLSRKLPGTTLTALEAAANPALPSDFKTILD

On to `C=CCC1(O)COC2=C(Cl)C(=O)C(=O)c3cccc1c32` (stereo unspecified), for which the results for the IC50 in assay [1] and in assay [2] were 3.54 µM and 5.33 µM, respectively. Moreover, the inhibition (commonly the percentage by which the read-out fell short of the control) in assay [3] is “Active”.

For `CC1COC2=CC(=O)C(=O)c3cccc1c32` (stereo unspecified), the IC50 (usually the concentration that gives 50% inhibition) stood at 1.88 µM in assay [4], 2.05 µM in assay [1] and 1.77 µM in assay [2]. The Ratio IC50 in assay [5] turned out to be 32. Also, the inhibition came out at 22% in assay [6] and 29% in assay [7]. Moreover, the inhibition entry in assay [3] is “inactive”.

`CC1=C(OCC(=O)c2ccc(Cl)cc2)c2ccccc2C(=O)C1=O`: the IC50 in assay [1] was 30.4 µM; in assay [2], greater than 50 µM.

As for `CC1(OC(=O)c2ccccc2)COC2=C(Cl)C(=O)C(=O)c3cccc1c32` (stereo unspecified), the IC50 in assay [1] came to 8.05 µM; in assay [2], 10.8 µM. The inhibition result in assay [3] was “Active”.

Take `CC1=C(OCC#N)c2ccccc2C(=O)C1=O`: the IC50 in assay [1] amounted to 39.5 µM; in assay [2] it was 39.2 µM.

`O=C1C=C2OCC(O)(Cc3ccccc3)c3cccc(c32)C1=O` (stereo unspecified): the values for the IC50 in assay [4], in assay [1] and in assay [2] were 4.88 µM, 4.47 µM and 3.82 µM, respectively. In addition, in assay [5], the Ratio IC50 turned out to be 12. The inhibition result in assay [3] was “Active”.

With `CC1(O)COC2=C(Cl)C(=O)C(=O)c3cccc1c32` (stereo unspecified), the IC50 in assay [1] turned out to be 8.12 µM; in assay [2], 11.3 µM. Also, the inhibition entry in assay [3] is “Active”.

With `O=C1C=C2OC=C(c3ccc(F)cc3)c3cccc(c32)C1=O`, the IC50 in assay [1] is 16 µM; in assay [2], 3.21 µM. Also, the inhibition result in assay [3] was “Active”.

Turning to `COc1ccc(C(=O)COC2=C(C)C(=O)C(=O)c3ccccc32)cc1`, the IC50 in assay [1] worked out at 30.4 µM; in assay [2], 44.3 µM.

Consider `O=C1C=C2OC=C(Cc3ccccc3)c3cccc(c32)C1=O`, for which the IC50 in assay [1] was 6.52 µM; in assay [2], 2.88 µM. Moreover, in assay [3], the inhibition entry is “Active”.

Turning to `O=C1C(=O)c2cccc3c2C(=C1Cl)OCC3(O)c1ccccc1` (stereo unspecified), the IC50 was 2.87 µM in assay [1] and 5.63 µM in assay [2]. Besides, the inhibition entry in assay [3] is “Active”.

Regarding `O=C1C=C2OC=C(c3ccccc3)c3cccc(c32)C1=O`, the figures for the IC50 in assay [1] and in assay [2] were 9.19 µM and 3.68 µM, respectively. In addition, in assay [3], the inhibition result was “Active”.

For `c1ccc2nc3c(cc4c5c(cccc53)CCO4)nc2c1`, the IC50 in assay [1] and in assay [2] was greater than 50 µM each time.

For the compound `CC1=C(OCC(=O)c2ccc(C)c(C)c2)c2ccccc2C(=O)C1=O`, the IC50 in assay [1] and in assay [2] was greater than 50 µM throughout.

Regarding `O=C1C(=O)c2cccc3c2C(=C1Cl)OC=C3c1ccc(F)cc1`, the IC50 in assay [1] was 27.5 µM; in assay [2] it was 31.3 µM. In assay [3], the inhibition entry was “Active”.

As for `CC[C@@]1(O)C(=O)OCc2c1cc1n(c2=O)Cc2cc3cc(O)ccc3nc2-1` [HYDROXYCAMPTOTHECIN], the IC50 in assay [1] was determined as 1.04 µM; in assay [2] it was 0.23 µM.

Turning to `C=CCC1=COC2=C(Cl)C(=O)C(=O)c3cccc1c32`, the values for the IC50 in assay [4], in assay [1] and in assay [2] were 1.54 µM, 5.2 µM and 3.77 µM, respectively. Further, in assay [5], the Ratio IC50 turned out to be 39. For the same compound, in assay [3], the inhibition result was “Active”.

In the case of `C=CCOC1=C(C)C(=O)C(=O)c2ccccc21`, the IC50 in assay [1] and in assay [2] was greater than 50 µM in each case.

`O=C1/C(=N\O)C=C2OCCc3cccc1c32`: the IC50 in assay [1] and in assay [2] was greater than 50 µM in each case.

Regarding `O=C1C=C2OCC(O)(c3ccc(F)cc3)c3cccc(c32)C1=O` (stereo unspecified), the IC50 in assay [1] is 9.76 µM; in assay [2], 6.63 µM. In addition, the inhibition result in assay [3] is “Active”.

For `c1ccc(-c2nc3cc4c5c(cccc5c3o2)CCO4)cc1`, the IC50 in assay [1] and in assay [2] was greater than 50 µM throughout.

As to `O=C1C=C2OCCc3cccc(c32)/C1=N/O`, the results for the IC50 in assay [1] and in assay [2] were 5.7 µM and 42.8 µM, respectively.

As for `CC(=O)COC1=C(C)C(=O)C(=O)c2ccccc21`, the IC50 in assay [1] and in assay [2] was greater than 50 µM throughout.

As to `O=C1C(=O)c2cccc3c2C(=C1Cl)OCC3(O)c1ccc(F)cc1` (stereo unspecified), the IC50 in assay [1] came to 13.5 µM; in assay [2], 9.74 µM. Besides, the inhibition result in assay [3] was “Active”.

On to `CC1=COC2=C(C)C(=O)C(=O)c3c(C)ccc1c32` [MANSONONE F], for which the IC50 was 27.3 µM in assay [1] and 15.5 µM in assay [2]. Further, the inhibition result in assay [3] was “Active”.

As for `O=C1C=C2OCC(O)(c3ccccc3)c3cccc(c32)C1=O` (stereo unspecified), the IC50 in assay [1] is 3.18 µM; in assay [2], 5.33 µM. Besides, the inhibition entry in assay [3] was “Active”.

In the case of `c1cc2c3c(cc4nccnc4c3c1)OCC2`, the IC50 in assay [1] and in assay [2] was greater than 50 µM throughout.

Regarding `O=C1C(=O)c2cccc3c2C(=C1Cl)OC=C3Cc1ccccc1`, the IC50 in assay [1] is 21.5 µM; in assay [2], 21.6 µM. The inhibition entry in assay [3] is “Active”.

Take `O=C1C=C2OCCc3cccc(c32)C1=O`: the values for the IC50 in assay [1] and in assay [2] were 4.83 µM and 5.32 µM, respectively.

Take `CCCC1(O)COC2=C(Cl)C(=O)C(=O)c3cccc1c32` (stereo unspecified): the IC50 in assay [1] is 3.59 µM; in assay [2] it was 7.93 µM. In addition, the inhibition entry in assay [3] was “Active”.

On to `CCCC1=COC2=C(Cl)C(=O)C(=O)c3cccc1c32`, for which the IC50 in assay [1] worked out at 3.93 µM; in assay [2], 2.15 µM. In assay [3], the inhibition result was “Active”.

`CC1(O)COC2=CC(=O)C(=O)c3cccc1c32` (stereo unspecified): the results for the IC50 in assay [1] and in assay [2] were 17.3 µM and 19.2 µM, respectively.

Consider `O=C1C(=O)c2cccc3c2C(=C1Cl)OCC3(O)Cc1ccccc1` (stereo unspecified), for which the IC50 in assay [1] worked out at 6.34 µM; in assay [2] it was 2.75 µM. In addition, the inhibition entry in assay [3] is “Active”.

As to `O=C1C(=O)c2cccc3c2C(=C1Cl)OC=C3c1ccccc1`, the half-inhibitory concentration (IC50) came to 33.3 µM in assay [1] and 40.2 µM in assay [2]. Besides, the inhibition entry in assay [3] was “Active”.
